Data: ChEMBL document CHEMBL1157842, “Novel derivatives of 1,3,4-oxadiazoles are potent mitostatic agents featuring strong microtubule depolymerizing activity in the sea urchin embryo and cell culture assays” (Eur J Med Chem, 2010)
Calls of active or inactive are those of the source.

Experiments:
Paracentrotus lividus [1] = experiment: Antiproliferative activity against Paracentrotus lividus embryo assessed as cleavage alteration after 10 to 15 mins fertilization 45 to 60 mins before first mitotic cycle completeion; assay type: functional, organism-based
In short: (§1)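 Paracentrotus lividus embryos, gametes obtained by intracoelomic 0.5 M KCl injection. Fertilized eggs ([…] post-fertilization, 45–60 min before first mitosis) were exposed to 2-fold decreasing concentrations, at up to 3000 embryos/mL in filtered sea water at room temperature. Stocks were 5 mM in 95% EtOH or 5–10 mM in DMSO, diluted 10-fold with 95% EtOH. Read-out was scored at 2.5–6 h: threshold concentration for cleavage alteration or full mitotic arrest. Duplicate measurements.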

Paracentrotus lividus [2] = experiment: Antimitotic activity against Paracentrotus lividus embryo assessed as cleavage arrest after 10 to 15 mins fertilization 45 to 60 mins before first mitotic cycle completeion; assay type: functional, organism-based; in short: as §1
Paracentrotus lividus [3] = experiment: Cytotoxicity against Paracentrotus lividus embryo assessed as embryo spinning after 9 to 12 hrs fertilization and 0.5 to 20 hrs treatment; assay type: functional, organism-based
In short: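 Paracentrotus lividus free-swimming blastulae treated just after hatching (9–12 h post-fertilization). Behavior was monitored by light microscopy and embryo spinning scored as threshold concentration. Embryos were held in filtered sea water at room temperature with paddle agitation. Compound stocks were in 95% EtOH or DMSO diluted in EtOH; maximal tolerated final DMSO 0.05%, EtOH 1%.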

A549 [4] = experiment: Cytotoxicity against human A549 cells after 24 hrs by MTT assay; assay type: functional, cell-based; conditions: A549, 24 h
In short: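 A549 cells in DMEM/10% FBS at 3 × 10³ cells/well, treated 24 h (8 wells per concentration), with 0.4% DMSO as control. MTT (final 0.5 mg/mL) was added for the last 2 h and formazan dissolved in DMSO containing 10% SDS/0.6% acetic acid. OD read at 590 nm (690 nm reference). Three repeats; IC50 from sigmoidal fit.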

A549 [5] = experiment: Cell cycle arrest in human A549 cells assessed as accumulation at G2/M phase after 24 hrs using propidium iodide staining by flow cytometry; assay type: functional, cell-based
In short: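 A549 cells seeded at 5 × 10⁵ per 50 mm dish and treated 24 h, with 0.4% DMSO as negative control. Cells were trypsinized, fixed in 70% ethanol at −20 °C, then treated with RNase 1 mg/mL for 30 min at 37 °C and propidium iodide for 30 min at 37 °C. DNA content of 10000 cells measured by flow cytometry; EC50 for G2/M accumulation.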

A549 [6] = experiment: Induction of microtubule disruption in human A549 cells at 5 uM after 8 hrs by indirect immunofluorescence microscopic analysis; assay type: functional, cell-based
In short: (§2)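 A549 cells on glass coverslips (2 × 10⁴ per coverslip) exposed 8 h at 37 °C, 5% CO₂, with 0.6% DMSO as negative control. Fixed cells were stained with mouse anti-α-tubulin (1:400) and Alexa Fluor 488 goat anti-mouse IgG (1:200). Microtubule network examined by fluorescence microscopy.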

A549 [7] = experiment: Induction of microtubule disruption in human A549 cells at 25 uM after 8 hrs by indirect immunofluorescence microscopic analysis; assay type: functional, cell-based; in short: as §2
Bos taurus = species on record: Bos taurus; experiment: Inhibition of purified bovine brain tubulin polymerization at 10 uM after 1 hr by VEC-DIC microscopic analysis
In short: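 Bovine brain tubulin (1.2 mg/mL) in BRB80 (80 mM PIPES pH 6.8, 1 mM MgCl₂, 1 mM EGTA) was polymerized with 10% DMSO and 0.5 mM GTP. It was then incubated 1 h at 37 °C with compound, using 0.6% DMSO as negative control. Microtubule assembly was scored by VEC-DIC video microscopy.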

[8] = Inhibition of tubulin polymerization at 10 uM
Paracentrotus lividus [9] = experiment: Toxicity in Paracentrotus lividus embryo assessed as mortality at => 1 uM after 9 to 12 hrs fertilization; assay type: organism-based; conditions: in vivo
A549 [10] = experiment: Induction of microtubule disruption in human A549 cells at 20 uM after 8 hrs by indirect immunofluorescence microscopic analysis; assay type: functional, cell-based
[11] = Homo sapiens, A549, 24 h, read-out: EC50

Row | SMILES | EC50 (Paracentrotus lividus [1]) [nM] | EC50 (Paracentrotus lividus [2]) [nM] | EC50 (Paracentrotus lividus [3]) [nM] | further results
1 | Nc1ccccc1-c1nnc(Nc2ccc3c(c2)OCO3)o1 | 1 | 10 | 1000 | IC50 (A549 [4]): 3000 nM; EC50 (A549 [5]; [11]): 8550 nM; Activity (A549 [6]): inactive; Activity (A549 [7]): Active; Activity (Bos taurus): Active; Activity [8]: Active
2 | COc1cc(-c2nnc(Nc3ccc4c(c3)OCO4)o2)cc(OC)c1OC | 400 | 1000 | > 5000 | Activity (Paracentrotus lividus [9]): Toxic
3 | COc1ccc(/C=C\c2cc(OC)c(OC)c(OC)c2)cc1OP(=O)(O)O [FOSBRETABULIN DISODIUM] | 5 | 10 | 1000 | –
4 | c1ccc(-c2nnc(Nc3ccc4c(c3)OCO4)o2)c(NCc2ccncc2)c1 | 0.5 | 2 | 5 | –
5 | Nc1cc2c(cc1-c1nnc(Nc3ccc4c(c3)OCO4)o1)OCO2 | 50 | 500 | 200 | –
6 | Nc1csnc1-c1nnc(Nc2ccc3c(c2)OCO3)o1 | 500 | 4000 | > 5000 | IC50 (A549 [4]): > 20000 nM; EC50 (A549 [5]; [11]): > 20000 nM; Activity (A549 [10]): inactive
7 | c1cncc(CNc2csnc2-c2nnc(Nc3ccc4c(c3)OCO4)o2)c1 | 5 | 50 | 50 | –
8 | COC(=O)Nc1nc2cc(C(=O)c3cccs3)ccc2[nH]1 [NOCODAZOLE] | 5 | 10 | 100 | IC50 (A549 [4]): 36.6 nM; EC50 (A549 [5]; [11]): 106 nM
9 | c1cncc(CNc2ccccc2-c2nnc(Nc3ccc4c(c3)OCO4)o2)c1 | 1 | 5 | 5 | –
10 | c1ccc(-c2nnc(Nc3ccc4c(c3)OCCO4)o2)c(NCc2ccncc2)c1 | 0.5 | 2 | 5 | IC50 (A549 [4]): 15 nM; EC50 (A549 [5]; [11]): 44.5 nM; EC50 (A549 [5]; a549): Dose-dependent effect; Activity (A549 [6]): Active; Activity (Bos taurus): Active; Activity [8]: Active
11 | Cn1ncc(NCc2cccnc2)c1-c1nnc(Nc2ccc3c(c2)OCCO3)o1 | 200 | 1000 | > 2500 | –
12 | COc1ccc(/C=C\c2cc(OC)c3c(c2)OCO3)cc1O [Combretastatin A-2] | 2 | 10 | 50 | –
13 | c1cncc(CNc2csnc2-c2nnc(Nc3ccc4c(c3)OCCO4)o2)c1 | 5 | 10 | 100 | –
14 | c1cc(CNc2csnc2-c2nnc(Nc3ccc4c(c3)OCO4)o2)ccn1 | 2 | 5 | 20 | –
15 | c1cc(CNc2csnc2-c2nnc(Nc3ccc4c(c3)OCCO4)o2)ccn1 | 2 | 5 | 100 | IC50 (A549 [4]): 53.5 nM; EC50 (A549 [5]; [11]): 63 nM; EC50 (A549 [5]; a549): Dose-dependent effect; Activity (A549 [6]): Active; Activity (Bos taurus): Active; Activity [8]: Active
16 | Clc1ccc(Nc2nnc(-c3nscc3NCc3cccnc3)o2)cc1 | 500 | 2000 | > 2500 | –
17 | COc1cc(N)c(-c2nnc(Nc3ccc4c(c3)OCO4)o2)c(OC)c1 | 50 | 200 | 1000 | –
18 | CS(=O)(=O)c1ccc(Nc2nnc(-c3ccccc3N)o2)cc1 | 4000 | > 4000 | > 5000 | –
19 | COc1cc([C@@H]2c3cc4c(cc3[C@H](O)[C@H]3COC(=O)[C@H]23)OCO4)cc(OC)c1OC [PODOFILOX] | 20 | 50 | 500 | –
20 | c1cncc(CNc2cn[nH]c2-c2nnc(Nc3ccc4c(c3)OCO4)o2)c1 | 1000 | > 10000 | > 10000 | –
21 | Nc1ccccc1-c1nnc(Nc2ccc3c(c2)OCCO3)o1 | 1 | 20 | 100 | IC50 (A549 [4]): 1570 nM; EC50 (A549 [5]; [11]): 2820 nM; Activity (A549 [6]): inactive; Activity (A549 [7]): Active; Activity (Bos taurus): Active; Activity [8]: Active
22 | c1ccc(-c2nnc(Nc3ccc4c(c3)OCCO4)o2)c(NCc2ccns2)c1 | 2000 | 5000 | 5000 | –
23 | Nc1nc2ccccc2cc1-c1nnc(Nc2ccc3c(c2)OCO3)o1 | 50 | 2000 | > 2000 | –
24 | Nc1csnc1-c1nnc(Nc2ccc(Cl)cc2)o1 | 200 | 500 | 500 | –
25 | Nc1[nH]ncc1-c1nnc(Nc2ccc3c(c2)OCO3)o1 | > 20000 | > 20000 | > 20000 | –
26 | c1cncc(CNc2ccccc2-c2nnc(Nc3ccc4c(c3)OCCO4)o2)c1 | 1 | 5 | 5 | –
27 | c1cncc(CNc2cn[nH]c2-c2nnc(Nc3ccc4c(c3)OCCO4)o2)c1 | 1000 | > 10000 | > 10000 | –
28 | COc1ccc(-c2nnc(Nc3ccc4c(c3)OCCO4)o2)c(N)c1 | 25 | 100 | 200 | –
